The values that follow come from ChEMBL document CHEMBL3352184, “6-Deoxy-13-hydroxy-8,11-dione-dihydrogranaticin B, an intermediate in granaticin biosynthesis, from Streptomyces sp. CPCC 200532” (J Nat Prod, 2014).

A word on the IC50: it is the concentration that gives 50% inhibition. Lower therefore signals greater potency.

For assay [1], the system named is A549. The assay is described as follows: Cytotoxicity against human A549 cells by MTT assay. The format is functional, cell-based. The procedure, abridged: (§1)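 MTT read-out on cancer cell lines exposed to a series of concentrations per compound (ranges spanning roughly 0.6–372.1 μM); compounds dissolved in DMSO, final DMSO 0.1%.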
The nature of assay [2]: Cytotoxicity against human HCT116 cells by MTT assay. The assay is classed as functional, cell-based. The following applies: HCT-116. In outline: as §1
(Tetrazolium assays rely on reduction of a dye to a coloured formazan, in cell work by metabolically active cells.)

Assay [3] deals with HeLa. In words: Cytotoxicity against human HeLa cells by MTT assay. The format is functional, cell-based. The procedure, abridged:
as §1

Assay [4] relates to HepG2. The assay is described as follows: Cytotoxicity against human HepG2 cells by MTT assay. The assay is classed as functional, cell-based. In outline: as §1
For assay [5], the system named is Bacillus subtilis. The assay is described as follows: Antibacterial activity against Bacillus subtilis CMCC 63501 after 16 to 18 hrs by filter paper disk assay. The assay is classed as functional, organism-based.

Calls of active or inactive are those of the source. No cut-off for these calls is given here.

As for `C[C@@H]1O[C@H]2CC(=O)O[C@H]2C2=C1C(=O)c1c(O)c3c(c(O)c1C2=O)[C@H]1C[C@@H](O)[C@]3(O)[C@@H](C)O1`, the IC50 in assay [1] is 1.3 µM; in assay [2] it was 11 µM; in assay [3] it was 0.7 µM; in assay [4] it was 6.6 µM.

`C[C@@H]1O[C@@H](CC(=O)O)Cc2cc3c(c(O)c21)C(=O)C1=C(C3=O)[C@H]2C[C@@H](O)[C@@]1(O)[C@@H](C)O2`: the IC50 in assay [1] was 197 µM; in assay [2], 179 µM; in assay [3], 297 µM; in assay [4], 148 µM.

As to `C[C@@H]1O[C@@H](CC(=O)O)CC2=C1C(=O)c1c(O)c3c(c(O)c1C2=O)[C@H]1C[C@@H](O[C@H]2CC[C@H](O)[C@H](C)O2)[C@@]3(O)[C@@H](C)O1`, in assay [5], the outcome was Active.

Turning to `C[C@@H]1O[C@H]2CC(=O)O[C@H]2C2=C1C(=O)c1c(O)c3c(c(O)c1C2=O)[C@H]1C[C@@H](O[C@H]2CC[C@H](O)[C@H](C)O2)[C@@]3(O)[C@@H](C)O1` [GRANATICIN B], the IC50 was 1.9 µM in assay [1], 14.8 µM in assay [2], 1.6 µM in assay [3] and 5.8 µM in assay [4]. For the same molecule, the result in assay [5] was Active.

For `C[C@@H]1O[C@@H](CC(=O)O)Cc2cc3c(c(O)c21)C(=O)C1=C(C3=O)[C@H]2C[C@@H](O[C@H]3CC[C@H](O)[C@H](C)O3)[C@@]1(O)[C@@H](C)O2`, the IC50 in assay [1] was determined as 37.6 µM; in assay [2] it was 13.1 µM; in assay [3] it was 20.2 µM; in assay [4], 18.8 µM.
